RBBP9 inh – inhibitors of human serine hydrolase RBBP9; recombinant RBBP9, FP-Rh probe fluorescence polarization; inhibition, % at 7.94 µM; 220,000 tested, 0.2% active; AID 1515;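 active = inhibition above the campaign mean of all tested compounds plus 3 SD, cut at about 14% in these data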;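 also: plate controls were DMSO wells with RBBP9 for no effect and wells lacking RBBP9 protein for full effect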
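Test system – recombinant human RBBP9 · Input – RBBP9 2.5 µM in dispensing solution, pre-mixing · Medium – Tris buffer pH 8.0, NaCl, Pluronic · Schedule – preincubation 30 min plus labeling 45 min at 25 °C · Measured by – fluorescence polarization · Measure – % inhibition · Controls – DMSO and no-protein wells · Replicates – one well per compound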
GSTO1 counter – counter-screen for RBBP9 inhibitors: inhibitors of human GSTO1; P78417; recombinant GSTO1, activity-based probe fluorescence polarization; inhibition, % at 5.96 µM; 300,000 tested, 1.1% active;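 active = inhibition above the campaign mean inhibition plus 3 SD, cut at about 35% in these data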;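 also: 0% = GSTO1-1 with DMSO and 100% = wells lacking GSTO1-1 enzyme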
PRMT1 FP inh – PRMT1 (human) inhibition, primary screen; Q99873; recombinant PRMT1, activity-based probe fluorescence polarization; inhibition, % at 2.79 µM; 370,000 tested, 1.3% active;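 active = inhibition above about 21% made by adding two undisclosed values, limit read from the data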
PME-1 inh – blocks human protein phosphatase methylesterase 1 | Q9Y570 | recombinant PME-1, FP-Rh probe fluorescence polarization | inhibition, % at 5.9 µM | 320,000 tested, 0.53% active | AID 2130;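 active = inhibition above the campaign mean of all compounds plus 3 SD, cut at about 26% in these data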;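 also: competitive labeling of PME-1 active site by serine hydrolase directed probe; 0% = PME-1 with DMSO and 100% = wells lacking PME-1 enzyme; inhibitors block probe labeling so polarization falls and inhibition rises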
Fam108B counter – Fam108B inhibition, counter-screen for RBBP9 inhibitors | AID 1947 | 300,000 tested, 0.33% active | recombinant Fam108B, FP-Rh probe fluorescence polarization | inhibition, % at 9.51 µM;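 active = inhibition above the screen mean inhibition plus 3 SD, computed separately per campaign, cut at about 18% in these data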;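 also: inhibitors lower polarization as less probe binds the enzyme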
PAD4 FP inh – blocks human protein arginine deiminase 4; inhibition, % at 6.36 µM; Q9UM07; AID 485272; 330,000 tested, 0.41% active; recombinant PAD4, RCA probe fluorescence polarization;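 active = percent inhibition above a cutoff equal to the mean of all tested compounds plus 3 SD, cut at about 15% in these data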;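 also: 0% = PAD4 with RCA probe and DMSO and 100% = probe without PAD4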
Target sequence (Q9UM07 whole entry, looked up): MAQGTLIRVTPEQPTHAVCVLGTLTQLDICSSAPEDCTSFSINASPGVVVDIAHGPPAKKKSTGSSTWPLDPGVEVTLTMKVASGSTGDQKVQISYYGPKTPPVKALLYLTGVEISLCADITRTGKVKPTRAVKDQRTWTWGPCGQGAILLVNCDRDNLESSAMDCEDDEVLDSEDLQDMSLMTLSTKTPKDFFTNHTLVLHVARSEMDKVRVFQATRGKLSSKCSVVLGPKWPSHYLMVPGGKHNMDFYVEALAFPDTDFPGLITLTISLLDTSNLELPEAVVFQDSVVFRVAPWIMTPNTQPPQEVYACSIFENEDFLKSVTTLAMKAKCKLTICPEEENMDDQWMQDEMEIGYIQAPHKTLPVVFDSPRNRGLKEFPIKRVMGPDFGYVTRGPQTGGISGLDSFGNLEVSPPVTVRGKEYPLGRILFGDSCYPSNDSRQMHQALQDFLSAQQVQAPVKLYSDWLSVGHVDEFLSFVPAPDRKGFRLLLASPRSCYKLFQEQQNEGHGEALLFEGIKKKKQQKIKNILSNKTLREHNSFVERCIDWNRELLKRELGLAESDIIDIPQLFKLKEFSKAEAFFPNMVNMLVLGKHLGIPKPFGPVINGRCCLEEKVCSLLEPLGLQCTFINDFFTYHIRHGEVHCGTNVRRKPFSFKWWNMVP
GSTO1 confirm – GSTO1 (human) inhibition, confirmation. shares compounds with GSTO1 counter. recombinant GSTO1, probe fluorescence polarization. inhibition, % at 5.96 µM. 2,400 tested, 54% active. AID 2176;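 active = inhibition above the primary screen's cutoff, its mean inhibition plus 3 SD, cut at about 35% in these data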;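 also: loss of polarization as inhibitors block binding of rhodamine sulfonate ester activity probe; 0% = GSTO1 with DMSO and 100% = wells lacking GSTO1 enzyme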
The depositor's hits bear a star; . = no result shown; ! = not confirmed by another sample. Only some compounds are listed: those with a hit (about 2.3% of all), similar ones and a draw of the others.

SMILES	RBBP9 inh	GSTO1 counter	PRMT1 FP inh	PME-1 inh	Fam108B counter	PAD4 FP inh	GSTO1 confirm
Cc1oc2c(O)c(O)ccc2c(=O)c1-c1cnn(-c2ccccc2)c1	-21	59*	26*	3	4	7	23
CN(C(=O)COC(=O)c1ccc(CN2CCCC2=O)cc1)c1ccccc1	.	.	-2	-3	.	-4	.
O=C(OCC(=O)N1CCN(c2ccccc2)CC1)C1=COCCO1	-5	67*	1	-3	4	4	34
CC1=NN(CCC#N)C(=O)/C1=C/c1ccc(N(C)C)cc1	-12	23	-1	-1	2	-21	.
CC1=CC(=O)c2ccccc2C1=O	-5	39*!	2	-10	6	-8	50*
O=C(c1ccccc1O)N1CCOCC1	1	-15	-4	0	1	1	.
Nc1ncnc(Sc2ccccc2)c1[N+](=O)[O-]	-11	-2	12	0	8	9	.
O=C1C2CCCCN2C(=O)N1CCCN1CCN(c2cccc(C(F)(F)F)c2)CC1 (centres undefined)	.	.	-9	.	.	.	.
COc1ccc(C2C(C#N)=C(N)Oc3n[nH]c(-c4ccccn4)c32)c(OC)c1OC (centres undefined)	-6	43*	-1	-2	-3	-11	6
O=C(COC(=O)c1c(F)cccc1F)NCCNC(=O)COC(=O)c1c(F)cccc1F	.	0	-7	3	-1	-3	.
O=[N+]([O-])c1ccc(Cl)c(/C=N/n2c(-c3ccncc3)n[nH]c2=S)c1	-9	50*	-3	-1	9	0	10
CCCOc1cc(C)c(S(=O)(=O)n2ccc(C)n2)cc1C	0	-6	0	-2	-2	-2	.
C=CCn1c(NC(=O)c2ccc(Br)o2)c(S(=O)(=O)c2ccccc2)c2nc3ccccc3nc21	-9	65*	9	9	0	20*	7
O=C1CCN2C=Nc3cccc4ccc1c2c34	-5	40*	124*	5	5	13	9
Cc1nc2c(sc(=S)n2Cc2ccco2)c(=O)n1CC(=O)Nc1ccccc1F	.	-4	1	-5	-5	0	.
CC(Sc1nc2ncc(Cl)cc2[nH]1)C(=O)c1c(N)n(C)c(=O)n(C)c1=O (centres undefined)	.	74*	3	-1	0	-8	6
Cc1cc(C)c2cc(C(=O)N(C)C3CCN(C)CC3)[nH]c2c1	-5	-2	-3	-2	-4	6	.
O=C(O)C1CSC(c2ccccc2Cl)N1C(=O)c1ccc(Cl)cc1 (centres undefined)	-6	7	1	3	-1	-2	.
O=C(CCCSc1nc2ccccc2s1)Nc1nccs1	-8	-2	4	6	-6	-3	.
Cc1ccc(NS(=O)(=O)c2ccc3[nH]c(=O)oc3c2)cc1Cl	.	.	-1	1	.	0	.
CCCCn1c(=O)nc2n(-c3ccc(C)cc3)c3ccccc3cc-2c1=O	-7	3	1	-2	-3	-5	.
COc1ccc(CNC(=O)c2c(C)oc3c2C(=O)c2ccccc2C3=O)cc1	-7	53*	-1	4	3	-7	35*
Oc1cc2c(cc1O)C(c1ccccc1)CNCC2 (centres undefined)	.	8	9	-4	-4	0	.
Cc1ccc(S(=O)(=O)N(CC(O)CN2CCOCC2)c2cc(Cl)ccc2Cl)cc1 (centres undefined)	-5	6	-2	1	-5	-8	.
COC(=O)C1Cc2ccccc2CN1C(=O)CCl (centres undefined)	-6	90*	10	7	-6	-5	99*
CCOc1cccc(CNc2ccc(O)cc2)c1OCc1ccccc1Cl	1	77*	10	34*	6	1	5
O=C(/C(=N/N=C/c1ccc(O)c(O)c1O)c1ccccc1)c1ccccc1	-4	50*	27*	16	13	-2	-4
COc1ccc(C2CC(=O)N(C)c3ccccc3S2)cc1 (centres undefined)	-9	47*	-4	-1	0	1	2

Bioassay records: PubChem BioAssay, The Scripps Research Institute Molecular Screening Center
